How the values were obtained:
Type in all cases: functional
[1] = tested on: Mus musculus; test: Activity expressed as percent inhibition of anti-TNP IgM level in TNP-LPS immunized mice, at a dose of 10 mg/kg perorally; conditions: route oral
Outline: (§1)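 Female (C57BL/6 × DBA/2)F1 mice, 6 weeks old, immunized i.v. with TNP-LPS on day 0, then randomized (7/group). Compound given orally on days 0 and 1. Serum taken on day 4 and anti-TNP IgM measured by ELISA. Result given as % inhibition of IgM level versus control, with significance by Student's t-test.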

[2] = tested on: Mus musculus; test: Antinephritic activity against Graft-Versus-Host Disease (GVHD) induced (C57BL/6DBA/2)F1 mice at a dose of 32 mg/kg administered perorally; conditions: route oral
Outline: (§2)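 Chronic GVHD induced in 6-week-old female (C57BL/6 × DBA/2)F1 mice by two injections of DBA/2 spleen cells (5 × 10⁷ each), given 5 days apart. Oral dosing once daily for 8 weeks, starting 3 days after the second injection. Urinary albumin measured after the last dose by single radial immunodiffusion with rabbit anti-mouse albumin antiserum. 10 mice/group; % inhibition of proteinuria; Student's t-test.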

[3] = tested on: Mus musculus; test: Inhibition of anti-DNA antibody in autoimmune diseased MRL/I mice at a dose of 1 mg/kg administered perorally; conditions: route oral
[4] = tested on: Mus musculus; test: Inhibition of anti-DNA antibody in autoimmune diseased MRL/I mice at a dose of 3.2 mg/kg administered perorally; conditions: route oral
[5] = tested on: Mus musculus; test: Inhibition of histological score (Nephritis in the kidneys) in the autoimmune diseased MRL/l mice at a dose of 0.32 mg/kg administered perorally; conditions: route oral
[6] = tested on: Mus musculus; test: Inhibition of histological score (Nephritis in the kidneys) in the autoimmune diseased MRL/l mice at a dose of 1 mg/Kg administered perorally; conditions: po
[7] = tested on: Mus musculus; test: Inhibition of histological score (Nephritis in the kidneys) in the autoimmune diseased MRL/l mice at a dose of 3.2 mg/Kg administered perorally; conditions: po
[8] = tested on: Mus musculus; test: Activity was expressed as percent inhibition of anti-TNP IgM level in TNP-LPS immunized mice, at a dose of 0.01 mg/kg perorally; conditions: route oral; outline: as §1
[9] = tested on: Mus musculus; test: Activity was expressed as percent inhibition of anti-TNP IgM level in TNP-LPS immunized mice, at a dose of 0.1 mg/kg perorally; conditions: route oral; outline: as §1
[10] = tested on: Mus musculus; test: Activity was expressed as percent inhibition of anti-TNP IgM level in TNP-LPS immunized mice, at a dose of 1 mg/kg perorally; conditions: route oral; outline: as §1
[11] = tested on: Mus musculus; test: Activity was expressed as percent inhibition of anti-TNP IgM level in TNP-LPS immunized mice, at a dose of 100 mg/kg perorally; conditions: route oral; outline: as §1
[12] = tested on: Mus musculus; test: Inhibition of anti-DNA antibody in autoimmune diseased MRL/I mice at a dose of 0.32 mg/Kg administered perorally; conditions: po
[13] = tested on: Mus musculus; test: Antinephritic activity against Graft-Versus-Host Disease (GVHD) induced (C57BL/6DBA/2) F1 mice at a dose of 32 mg/kg administered perorally; conditions: route oral; outline: as §2

**Q.** With `COc1ccc(N(C)/C(S)=C2/C(=O)c3cc(Cl)ccc3N(C)C2=O)cc1` as the compound, how does the inhibition in vivo at 10 mg/kg [1] read?
**A.** 45%

**Q.** What about the inhibition in vivo at 32 mg/kg [2] of the same compound?
**A.** 97%

**Q.** `C=CCN(C(=S)c1c(O)c2cc(Cl)ccc2n(C)c1=O)c1ccccc1` was tested. Which inhibition in vivo at 32 mg/kg [2] did it give?
**A.** 96%

**Q.** For `CN1C(=O)/C(=C(/S)N(C)c2ccccc2)C(=O)c2cc(Cl)ccc21`, which inhibition in vivo at 1 mg/kg [3] is on record?
**A.** 73%

**Q.** What about the inhibition in vivo at 3.2 mg/kg [4] of the same compound?
**A.** 83%

**Q.** What about the inhibition in vivo at 0.32 mg/kg [5] of the same compound?
**A.** 67%

**Q.** What about the inhibition in vivo at 1 mg/kg [6] of the same compound?
**A.** 85%

**Q.** And the inhibition in vivo at 3.2 mg/kg [7]?
**A.** 85%

**Q.** What about the inhibition in vivo at 0.01 mg/kg [8] of the same compound?
**A.** -3%

**Q.** And the inhibition in vivo at 0.1 mg/kg [9]?
**A.** 22%

**Q.** What about the inhibition in vivo at 1 mg/kg [10] of the same compound?
**A.** 33%

**Q.** What about the inhibition in vivo at 10 mg/kg [1] of the same compound?
**A.** 64%

**Q.** And the inhibition in vivo at 100 mg/kg [11]?
**A.** 77%

**Q.** And the inhibition in vivo at 32 mg/kg [2]?
**A.** 100%

**Q.** And the inhibition in vivo at 0.32 mg/kg [12]?
**A.** 52%

**Q.** For `COc1cccc(N(C)/C(S)=C2/C(=O)c3cc(Cl)ccc3N(C)C2=O)c1`, which inhibition in vivo at 10 mg/kg [1] is on record?
**A.** 30%

**Q.** What about the inhibition in vivo at 32 mg/kg [2] of the same compound?
**A.** 74%

**Q.** How did the inhibition in vivo at 10 mg/kg [1] turn out when `Cc1ccc2c(c1)C(=O)/C(=C(\S)N(C)c1ccccc1)C(=O)N2C` was run?
**A.** 20%

**Q.** For `Cn1c(=O)c(/C(S)=N/c2ccccc2)c(O)c2cc(Cl)ccc21`, which inhibition in vivo at 10 mg/kg [1] is on record?
**A.** 38%

**Q.** With `CSCCN(C(=O)c1c(O)c2cc(SC)ccc2n(C)c1=O)c1ccccc1` as the compound, how does the inhibition in vivo at 32 mg/kg [2] read?
**A.** 65%

**Q.** How did the inhibition in vivo at 10 mg/kg [1] turn out when `CSc1ccc2c(c1)c(O)c(C(=S)N(C)c1ccccc1)c(=O)n2C` was run?
**A.** 32%

**Q.** And the inhibition in vivo at 32 mg/kg [2]?
**A.** 99%

**Q.** Which inhibition in vivo at 10 mg/kg [1] does the source give for `COc1ccc2c(c1)c(O)c(C(=S)N(C)c1ccccc1)c(=O)n2C` here?
**A.** 31%

**Q.** What about the inhibition in vivo at 32 mg/kg [2] of the same compound?
**A.** 99%

**Q.** How did the inhibition in vivo at 10 mg/kg [1] turn out when `CN1C(=O)/C(=C(/S)N(C)c2cccs2)C(=O)c2cc(Cl)ccc21` was run?
**A.** 19%

**Q.** How did the inhibition in vivo at 10 mg/kg [1] turn out when `Cc1ccc(N(C)/C(S)=C2/C(=O)c3cc(Cl)ccc3N(C)C2=O)cc1` was run?
**A.** 23%

**Q.** Which inhibition in vivo at 10 mg/kg [1] does the source give for `CN1C(=O)/C(=C(/S)N(C)c2ccc(F)cc2)C(=O)c2cc(Cl)ccc21` here?
**A.** 54%

**Q.** Which inhibition in vivo at 32 mg/kg [2] does the source give for `CSc1ccc2c(c1)c(=O)c(C(=O)N(C)c1ccccc1)c(S)n2C` here?
**A.** 96%

**Q.** For `CN1C(=O)/C(=C(/S)N(C)c2ccc(Br)cc2)C(=O)c2cc(Cl)ccc21`, which inhibition in vivo at 10 mg/kg [1] is on record?
**A.** 50%

**Q.** Which inhibition in vivo at 32 mg/kg [2] does the source give for `CSc1ccc(N(C)C(=O)c2c(O)c3cc(SC)ccc3n(C)c2=O)cc1` here?
**A.** 87%

**Q.** Which inhibition in vivo at 10 mg/kg [1] does the source give for `CN1C(=O)/C(=C(/S)N(C)c2ccc(F)c(F)c2)C(=O)c2cc(Cl)ccc21` here?
**A.** 62%

**Q.** `CN1C(=O)/C(=C(/S)N(C)c2ccc(Cl)cc2)C(=O)c2cc(Cl)ccc21` was tested. Which inhibition in vivo at 10 mg/kg [1] did it give?
**A.** 47%

**Q.** With `CN1C(=O)/C(=C(/S)N(C)c2ccccc2)C(=O)c2cc(-n3cccc3)ccc21` as the compound, how does the inhibition in vivo at 10 mg/kg [1] read?
**A.** -10%

**Q.** With `CN1C(=O)/C(=C(/S)N(C)c2ccc(OC(F)(F)F)cc2)C(=O)c2cc(Cl)ccc21` as the compound, how does the inhibition in vivo at 10 mg/kg [1] read?
**A.** 39%

**Q.** `CN(C(=O)c1c(O)c2ccccc2n(C)c1=O)c1ccccc1` [ROQUINIMEX] was tested. Which inhibition in vivo at 1 mg/kg [10] did it give?
**A.** 13%

**Q.** What about the inhibition in vivo at 10 mg/kg [1] of the same compound?
**A.** 41%

**Q.** And the inhibition in vivo at 100 mg/kg [11]?
**A.** 49%

**Q.** With `CN1C(=O)/C(=C(/S)N(C)c2ccccc2)C(=O)c2cc(Br)ccc21` as the compound, how does the inhibition in vivo at 10 mg/kg [1] read?
**A.** 56%

**Q.** And the inhibition in vivo at 32 mg/kg [2]?
**A.** 98%

**Q.** For `CS/C(=N\c1ccccc1)c1c(O)c2cc(SC)ccc2n(C)c1=O`, which inhibition in vivo at 32 mg/kg [2] is on record?
**A.** 84%

**Q.** `CN1C(=O)/C(=C(/S)N(C)c2ccccc2)C(=O)c2ccccc21` was tested. Which inhibition in vivo at 32 mg/kg [2] did it give?
**A.** 85%

**Q.** `CSc1ccc2c(c1)c(O)c(C(=O)N(C)c1ccccc1)c(=O)n2C` was tested. Which inhibition in vivo at 0.1 mg/kg [9] did it give?
**A.** 18%

**Q.** What about the inhibition in vivo at 1 mg/kg [10] of the same compound?
**A.** 50%

**Q.** And the inhibition in vivo at 10 mg/kg [1]?
**A.** 67%

**Q.** What about the inhibition in vivo at 32 mg/kg [13] of the same compound?
**A.** 100%

**Q.** `CSc1ccc2c(c1)c(O)c(S(=O)(=O)N(C)c1ccccc1)c(=O)n2C` was tested. Which inhibition in vivo at 32 mg/kg [2] did it give?
**A.** 53%

**Q.** `CN1C(=O)/C(=C(/S)N(C)c2ccccc2)C(=O)c2cc(OC(F)(F)F)ccc21` was tested. Which inhibition in vivo at 10 mg/kg [1] did it give?
**A.** 19%

**Q.** For `CN1C(=O)/C(=C(/S)N(C)c2cccc(C(F)(F)F)c2)C(=O)c2cc(Cl)ccc21`, which inhibition in vivo at 10 mg/kg [1] is on record?
**A.** 29%

**Q.** How did the inhibition in vivo at 10 mg/kg [1] turn out when `COCCCN(/C(S)=C1/C(=O)c2cc(Cl)ccc2N(C)C1=O)c1ccccc1` was run?
**A.** 31%

**Q.** How did the inhibition in vivo at 10 mg/kg [1] turn out when `Cn1c(=O)c(C(=S)N(c2ccccc2)C(C)(C)C)c(O)c2cc(Cl)ccc21` was run?
**A.** 11%

**Q.** Which inhibition in vivo at 32 mg/kg [2] does the source give for `CSc1ccc2c(c1)c(=O)c(C(=S)N(C)c1ccccc1)c(S)n2C` here?
**A.** 37%

**Q.** `CN1C(=O)/C(=C(/S)N(C)c2cccc(Cl)c2)C(=O)c2cc(Cl)ccc21` was tested. Which inhibition in vivo at 10 mg/kg [1] did it give?
**A.** 63%

**Q.** For `Cc1cc(Cl)cc2c1N(C)C(=O)/C(=C(/S)N(C)c1ccccc1)C2=O`, which inhibition in vivo at 10 mg/kg [1] is on record?
**A.** 17%

**Q.** Which inhibition in vivo at 32 mg/kg [2] does the source give for `CN1C(=O)/C(=C(/S)N(C)c2ccccc2)C(=O)c2ccc(Cl)cc21` here?
**A.** -23%

Reference: ChEMBL document CHEMBL1134902, “Quinoline-3-carbothioamides and related compounds as novel immunomodulating agents” (2002)
